ChEMBL document CHEMBL4330067, “Synthesis and mechanistic studies of diketo acids and their bioisosteres as potential antibacterial agents” (Eur J Med Chem, 2019)
Converted amounts (≈) assume the structure as drawn. The source made the active and inactive calls. The rule behind the calls is not given here.

How the values were obtained:
[1] = Inhibition of Enterococcus faecalis methionine aminopeptidase 1A using Met-AMC as substrate by Dixon method
In short: (§1)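 Purified MetAP at 4 µM in 50 mM HEPES with 150 mM KCl and CoCl2 at 3 molar equivalents of enzyme. pH 7.5 for SpMetAP1a and EfMetAP1a, pH 8.0 for HsMetAP1b. Substrate L-Met-AMC at 50, 100 and 150 µM. Compounds (10 mM DMSO stocks) tested over 1 to 120 µM for % inhibition; Ki by Dixon method.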

[2] = system: Mycobacterium tuberculosis; experiment: Inhibition of Mycobacterium tuberculosis methionine aminopeptidase 1C at 100 uM using Met-AMC as substrate relative to control
In short: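 Purified MtMetAP1c (4 µM) in 50 mM Hepes pH 7.5 with 150 mM KCl and CoCl2 at three molar equivalents of enzyme. Substrate was L-Met-AMC at 50, 100 or 150 µM. Compounds came from 10 mM DMSO stocks. Percent inhibition was taken against the uninhibited control.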

[3] = Inhibition of Streptococcus pneumoniae methionine aminopeptidase 1A using Met-AMC as substrate by Dixon method; in short: as §1
[4] = system: Escherichia coli; experiment: Synergistic antibacterial activity against Escherichia coli MRAE33 assessed as fractional inhibitory concentration index after 18 hrs in presence of ciprofloxacin by checkerboard method; type: functional
In short: (§2)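 Checkerboard combination with ciprofloxacin in Mueller-Hinton broth: compound 1024 to 16 µg/mL crossed with ciprofloxacin 128 to 2 µg/mL. Inoculum 5×10⁵ CFU/mL suspension, 18 h at 37 °C. Fractional inhibitory concentration index derived from the combination.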

[5] = system: Enterococcus faecalis; experiment: Inhibition of Enterococcus faecalis methionine aminopeptidase 1A at 100 uM using Met-AMC as substrate relative to control; in short: as §1
[6] = system: Escherichia coli; experiment: Antibacterial activity against Escherichia coli MRC24 at 512 ug/mL after 24 hrs by broth dilution assay relative to control; type: functional
In short: (§3)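 Multidrug-resistant E. coli isolates in Luria broth, test range 8 to 1024 µg/mL (ciprofloxacin 0.49 to 63.3 µg/mL). Inoculum 10 µL of a 1000-fold diluted 0.1 OD600 culture, incubated overnight at 37 °C. OD read at 600 nm. % inhibition = (a−b)/a×100, with media and compound-colour blanks subtracted.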

[7] = system: Escherichia coli; experiment: Antibacterial activity against Escherichia coli MRAE32 at 512 ug/mL after 24 hrs by broth dilution assay relative to control; type: functional; in short: as §3
[8] = species: Homo sapiens; experiment: Inhibition of human methionine aminopeptidase 1B at 100 uM using Met-AMC as substrate relative to control; in short: as §1
[9] = system: Escherichia coli; experiment: Antibacterial activity against Escherichia coli MRAE33 at 1024 ug/mL after 24 hrs by broth dilution assay relative to control; type: functional; in short: as §3
[10] = system: Escherichia coli; experiment: Synergistic antibacterial activity against Escherichia coli MRA11 assessed as ciprofloxacin MIC at 16 to 1024 ug/mL after 18 hrs by checkerboard method; type: functional; conditions: MRA11, 18 h; in short: as §2
[11] = system: Klebsiella pneumoniae; experiment: Anti-biofilm activity against Klebsiella pneumoniae after 24 hrs by XTT assay; type: functional, organism-based
In short: (§4)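 Biofilm XTT reduction assay: serial dilutions 1000 to 7.8 µg/mL in tryptic soy broth, inoculum approx. 5×10⁵ CFU/mL, 37 °C for 24 h static. Non-adherent cells removed by PBS wash, XTT added, 90 min at 37 °C in dark, absorbance at 490 nm. IC50 (50% inhibition of biofilm formation) read from dose-response curves.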

[12] = system: Escherichia coli; experiment: Antibacterial activity against Escherichia coli MROB11 after overnight incubation; type: functional; in short: as §3
[13] = Inhibition of human methionine aminopeptidase 1B using Met-AMC as substrate by Dixon method; in short: as §1
[14] = system: Escherichia coli; experiment: Antibacterial activity against Escherichia coli MRAE32 after overnight incubation; type: functional; in short: as §3
[15] = Cytotoxicity against CHO cells assessed as cell viability at 100 ug/mL after 48 hrs by MTT assay relative to control; type: cell-based, Cricetulus griseus; conditions: chinese hamster, read-out: Activity
In short: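 MTT assay: cells maintained in DMEM with 10% FBS and penicillin/streptomycin at 37 °C, 5% CO2. Seeded at approx. 2×10⁴ cells/well, 24 h before treatment, then exposed to 10 to 400 µg/mL for 48 h at 37 °C. MTT (5 mg/mL stock in PBS) added for 4 h, formazan dissolved in DMSO, A570 read. Triplicate wells; viability given relative to untreated cells.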

[16] = system: Escherichia coli; experiment: Bactericidal activity against Escherichia coli at sub-MIC after 22 hrs by spectrophotometric analysis; type: functional, organism-based
In short: (§5)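 Growth kinetics in 50 mL nutrient broth seeded at approx. 2×10⁶ cells/mL, compound at 2MIC, MIC and ½MIC, 37 °C at 160 rpm. Ciprofloxacin 10 µg/mL as positive control. 1 mL aliquots taken every 2 h from 0 to 22 h. Turbidity read at 600 nm and OD plotted against time.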

[17] = system: Enterococcus faecalis; experiment: Anti-biofilm activity against Enterococcus faecalis after 24 hrs by XTT assay; type: functional, organism-based; in short: as §4
[18] = system: Escherichia coli; experiment: Bactericidal activity against Escherichia coli at 1 to 2 times MIC after 24 hrs by spectrophotometric analysis; type: functional, organism-based; in short: as §5
[19] = system: Escherichia coli; experiment: Antibacterial activity against Escherichia coli MRC17 at 512 ug/mL after 24 hrs by broth dilution assay relative to control; type: functional; in short: as §3
[20] = system: Enterococcus faecalis; experiment: Antibacterial activity against Enterococcus faecalis MTCC 439 after 24 hrs by broth dilution assay; type: functional; conditions: MTCC 439, 24 h
In short: (§6)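 Broth dilution per NCCLS in nutrient broth, serial dilutions 1000 to 7.8 µg/mL, DMSO below 4% final. Inoculum approx. 2.5×10⁶ cells/mL, 37 °C with shaking at 150 rpm for 24 h. MIC taken as the lowest concentration with no visible growth. Ciprofloxacin served as positive control.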

[21] = system: Escherichia coli; experiment: Antibacterial activity against Escherichia coli MRA11 after overnight incubation; type: functional; in short: as §3
[22] = system: Escherichia coli; experiment: Antibacterial activity against Escherichia coli ATCC 25922 after 24 hrs by broth dilution assay; type: functional; conditions: ATCC 25922, 24 h; in short: as §6

Cc1c(C(=O)/C=C(\O)C(=O)N[C@H](C)C(=O)O)oc2ccc(Br)cc12
Ki [1]: 11.9 µM | inhibition [2]: 87.7% | Ki [3]: 28.3 µM | fractional inhibitory concentration index (FICI) [4]: 1.0156 | inhibition [5]: 92.7% | Activity [6]: 100% | Activity [7]: 100% | inhibition [8]: 87.5% | Activity [9]: >95% | MIC [10]: 16 µg/mL | IC50 [11]: 113 µg/mL (≈ 286 µM) | ICmax [12]: 512 µg/mL | Ki [13]: 22.1 µM | ICmax [14]: 512 µg/mL | viability at 48 h, 100 ug/mL [15]: 70% | Activity [16]: Active | IC50 [17]: 1240 µg/mL (≈ 3140 µM) | Activity [18]: Active | Activity [19]: 100% | MIC [20]: 125 µg/mL (≈ 316 µM) | ICmax [21]: 512 µg/mL | MIC ([21]; Escherichia coli, MRA11): 512 µg/mL (≈ 1290 µM) | MIC [22]: 62.5 µg/mL (≈ 158 µM)
